Measurements collected from several papers.
Each line is one published result; the experiments were not run side by side.
Cell line: SK-MEL-5
Read-out: cell growth or viability

COc1ccc(C(=O)/C=C/c2cccnc2)cc1S(N)(=O)=O — GI50 (SRB; 48 h): 14.8 µM
O=C1NC(=NCc2cccs2)S/C1=C\c1ccc2ncccc2c1 — IC50: > 10 µM
COc1cccc(Oc2ccccc2NC(=O)CNC(=O)c2cccc3ccccc23)c1 — GI50 (SRB; 48 h): 0.219 µM
COc1ccccc1/C=C/C(=O)c1ccc(OC)c(S(N)(=O)=O)c1 — GI50 (SRB; 48 h): 3.9 µM
COc1cc(-c2ccc(-c3ccc(C(=N)N)nc3)s2)cc(OC)c1OC — GI50 (SRB): 1.67 µM
Cc1ncsc1-c1ccc(CNC(=O)[C@@H]2C[C@H](O)CN2C(=O)[C@@H](NC(=O)C2(F)CC2)C(C)(C)C)c(OCCc2ccc(CN3CCN(c4cc(-c5ccccc5O)nnc4N)CC3)cc2)c1 — IC50 (ATP luminescence; 7 days): 0.54 µM
O=C1NCCc2[nH]c(-c3ccncc3)cc21 — IC50: > 10 µM
COc1ccc(-c2ccc(-c3ccc(C(=N)N)nc3)s2)cc1 — GI50 (SRB): 1.79 µM
